This is a sample that favours compounds with a hit; in the whole collection about 1.8% have one here.
Platelet DG rel: inhibitors of platelet dense granule secretion, primary screen, cell-based, MLPCN, human platelets; human platelet-rich plasma, SFLLRN dense granule ATP release, luminescence; inhibition, %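 (compounds screened at 7.5 µM in platelet-rich plasma)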; actives 0.22% (n = 300,000); AID 1663, 2009;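 active = mean replicate score, as percent of positive control, at or above 50; inconclusive = mean below 50 but at least one replicate at or above 50; inactive = mean and every replicate below 50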
Runt-CBFb FRET: inhibitors of RUNX1 Runt–CBFb binding, primary screen, biochemical, FRET, Cerulean-Runt, Venus-CBFb, uHTS; Runt-related transcription factor 1 (Homo sapiens) + Core-binding factor subunit beta …; Cerulean-Runt/Venus-CBFb FRET ratio 530/480, 1 h; inhibition, % at 20 µM; actives 0.46% (n = 220,000);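 active = inhibition over about 50% at 20 µM in the single-dose screen, limit read from the data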;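 note: 0% = DMSO wells and 100% = excess unlabeled CBFb competitor control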
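test system = Cerulean-tagged RUNX1 Runt domain (FRET donor) fusion protein | reagent = Venus-CBFb binding partner, 100 nM | incubation = protein complex preformed 1 h, compound exposure 1 h, room temperature, dark | detection = FRET fluorescence | read-out basis = loss of energy transfer signal | controls = 5 µM unlabeled CBFb as full-inhibition high control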
Runt-SMMHC FRET: inhibitors of RUNX1 Runt–CBFb-SMMHC binding, primary screen, biochemical, FRET, Cerulean-Runt, Venus-CBFb-SMMHC, uHTS. Runt-related transcription factor 1 (Homo sapiens) + Core-binding factor subunit beta …. Cerulean-Runt/Venus-CBFb-SMMHC FRET ratio 530/480, 1 h. inhibition, % at 20 µM. actives 0.74% (n = 220,000);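 active = mean inhibition across duplicate retests at 20 µM reaching about 50%, limit read from the data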;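 note: 0% = DMSO wells and 100% = wells with excess untagged CBFb-SMMHC; inhibitors lower the FRET ratio by blocking Runt binding to CBFb-SMMHC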
RanGTP-Impb inh: inhibitors of RanGTP-importin-beta interaction, primary screen, biochemical, FRET, CFP-Ran, YFP-importin-beta, homogeneous. Ran GTPase (GTP-bound) - importin-beta complex. cell-free CFP-Ran/YFP-importin-beta FRET ratio. actives 1.1% (n = 300,000). inhibition, % (concentration not given with the values);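 active = more than half of the replicate wells show a fall in the fluorescence ratio signal beyond about 16%, limit read from the data, passing the limit was not always enough; inconclusive = exactly half of the replicate wells pass the set limit; inactive = fewer than half of replicates pass the limit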;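 note: 0% = DMSO wells and 100% = Ran loaded with GDP instead of GTP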
Rce1 inh: yeast Rce1p protease inhibitors, primary screen, biochemical, fluorescence, cell-free homogeneous | actives 0.27% (n = 290,000) | calls only | AID 2563, 2010 | yeast membranes, quenched prenylated peptide cleavage fluorescence;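 active = fall in fluorescence gain of 50% or more versus controls, with final raw signal at or below 3038400; inconclusive = same 50% fall but final raw signal above 3038400; inactive = fall in fluorescence gain under 50%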;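 note: plate controls were neutral control wells for no effect and wells lacking membranes for full effect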
Target sequence (Q03530 whole entry, looked up): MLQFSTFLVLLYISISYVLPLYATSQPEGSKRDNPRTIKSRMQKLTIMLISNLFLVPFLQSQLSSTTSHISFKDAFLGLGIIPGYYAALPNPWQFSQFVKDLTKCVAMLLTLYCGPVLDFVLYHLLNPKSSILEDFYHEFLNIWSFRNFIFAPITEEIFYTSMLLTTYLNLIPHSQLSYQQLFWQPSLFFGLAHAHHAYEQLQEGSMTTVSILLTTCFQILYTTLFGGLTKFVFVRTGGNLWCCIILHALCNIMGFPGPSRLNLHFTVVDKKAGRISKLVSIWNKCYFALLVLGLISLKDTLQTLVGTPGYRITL
RUNX1 CBFb TR: inhibitors of RUNX1 Runt–CBFb binding, biochemical, TR-FRET. TR-FRET RUNX1 Runt domain-CBFb binding. shares compounds with Runt-CBFb FRET. actives 20% (n = 480). inhibition, % at 20 µM. AID 1502, 2009; in the data active = inhibition above about 40%
YIC FRET counter: YIC intramolecular FRET probe signal interference, dose response, counter-screen for RanGTP-importin-beta inhibitor project, biochemical, fluorescence FRET. shares compounds with RanGTP-Impb inh. Purified YIC probe, intramolecular FRET ratio YFP/CFP. IC50, µM. actives 40% (n = 1,000);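 active = fitted half-maximal inhibitory concentration no more than tenfold above the top dose tested; inconclusive = flat fit with 30 to 70% activity, or poor fit; inactive = half-maximal concentration beyond tenfold above the top dose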
An asterisk follows results filed as active; i = inactive; ? = inconclusive; · = not tested or not shown; + = active, no number; ! = repeats disagree.

SMILES	Platelet DG rel	Runt-CBFb FRET	Runt-SMMHC FRET	RanGTP-Impb inh	Rce1 inh	others
CCCCn1c(NC(=O)c2ccco2)c(C(=O)OCC)c2nc3ccccc3nc21	1	18	60*	71*	i
CC(=O)Nc1ccc(OC(=O)N(C)c2ccccc2)cc1	53*	0	-2	-1	i
CC(=O)c1c(O)n(-c2cccc(Cl)c2)c(=O)[nH]c1=O (tested in a mixture with another compound)	2	2	-1	3	i
O=C(Nc1ccc(Cl)cc1)Nc1nccs1	6	·	-4	2	i
CCCCn1c(NS(=O)(=O)c2ccc(C)cc2)c(C(=O)OCC)c2nc3ccccc3nc21	12	10	58*	75*	i
c1cc(CCN2CCCC2)ccn1	9	0	-7	-8	i
CC(C)OC(=O)c1c(N)n(CC2CCCO2)c2nc3ccccc3nc12 (stereo not given)	-8	72*	92*	24*	i	YIC FRET counter=20*
COc1cc(N)c(Cl)cc1C(=O)NC1CN2CCC1CC2 (stereo not given)	-3	1	0	2	i
COCCOC(=O)c1c(N)n(Cc2ccccc2)c2nc3ccccc3nc12	-18	51*	108*	19*	i	RUNX1 CBFb TR=1;YIC FRET counter=46*
COc1ccc2c3c([nH]c2c1)C(C)=NCC3	-2	4	73*	62*	+
O=C(c1ccc(CS(=O)(=O)c2ccccc2)o1)N1CCC2(CC1)OCCO2	1	8	6	0	i
O=C(c1cccn2c(=O)c3cc(Br)ccc3nc12)N1CCC2(CC1)OCCO2	12	9	6	12	i
CCCCNC(=O)c1c(N)n(Cc2ccc3c(c2)OCO3)c2nc3ccccc3nc12	1	10	37	32*	i	YIC FRET counter=3.1*
CCCCn1c(N)c(C(=O)OCCOC)c2nc3ccccc3nc21	-15	62*	107*	?	i	RUNX1 CBFb TR=27
O=P(N1CCCCC1)(N1CCCCC1)C(Cl)(Cl)Cl	-1	1	3	3	i
O=C(CN1CCN(Cc2ccc(Cl)cc2)C1=O)N1CCC2(CC1)OCCO2	-1	0	-2	-1	i
CCCCn1c(=O)c(C(=O)Nc2nc3ccccc3[nH]2)c(O)c2ccccc21	·	-2	-2	·	·
Cc1cc(C=C(C#N)C#N)ccc1N1CCCC1	0	-32	-63	31*	i	YIC FRET counter=>26
COc1ccc(Cc2c(O)[nH]c(=O)[nH]c2=O)c(OC)c1	6	1	3	-4	i
Cc1cc(=O)oc2cc3c(cc12)CCCN3	0	·	·	84*	i
COc1cc(/C=C(/C)[N+](=O)[O-])ccc1OCc1ccccc1Cl	4	6	9	·	i
CC(=O)OCC[N+](C)(C)C	-10	1	0	6	+!
Nc1c(C(=O)OC2CCCCC2)c2nc3ccccc3nc2n1CC1CCCO1 (stereo not given)	-6	54*	106*	23*	i	RUNX1 CBFb TR=38;YIC FRET counter=27*
CCNCC(O)c1cccc(O)c1 (stereo not given)	7	·	·	-35	i
C=CCn1c(O)c(C(C)=NCCN2CCN(C(=S)NC)CC2)c(=O)[nH]c1=O	6	0	0	0	i
SMILES	Platelet DG rel	Runt-CBFb FRET	Runt-SMMHC FRET	RanGTP-Impb inh	Rce1 inh	others
COc1ccc(CCNC(=O)c2c(N)n(CCN3CCOCC3)c3nc4ccccc4nc23)cc1OC	0	19	46	55*	i
CC(Cc1ccc(O)cc1)NCC(O)c1cc(O)cc(O)c1 (stereo not given)	11	13	7	17*	i
CC[n+]1c(/C=C/N(C)c2ccccc2)sc2ccc(Cl)cc21	6	55*	43	?	i	RUNX1 CBFb TR=9
CCC(=Nc1cccc(C(F)(F)F)c1)c1c(O)n(C)c(=O)n(C)c1=O	4	0	-38	2	i
CCCCCn1c(N)c(C(=O)NCCN2CCOCC2)c2nc3ccccc3nc21	5	1	94*	60*	i
Nc1ccncc1Cl	2	0	2	-3	·
COC(=O)CC1=C(C(=O)OC)C2(C(=O)N(C)c3ccccc32)C(C#N)=C(N)O1 (stereo not given)	-1	1	-3	-5	i
CC(=O)N1CN2CN(C(C)=O)CC(C(=O)c3ccc([N+](=O)[O-])cc3)(C2)C1	-3	-2	2	1	i
OCC12COC3c4ccccc4C(OC1)N32 (stereo not given)	-4	0	-1	1	i
CC(C)CCn1c(=O)c(C(=O)NCc2ccc3c(c2)OCO3)c(O)c2ccccc21	0	·	·	2	i
O=C(NCCCN1CCOCC1)C(Cl)(Cl)Cl	12	0	-1	1	i
CC[n+]1c(/C=C/C=C/c2ccc(N(C)C)cc2)sc2ccccc21	3	2	5	-1	i
CC(=O)N1CN2CN(C(C)=O)CC(C(=O)c3ccccc3)(C2)C1	0	-1	2	21*	i	YIC FRET counter=>50
CCOC(=O)[C@@H]1[C@H]2COc3ccc(Br)cc3[C@@H]2N2C(=O)N(c3cccc(C)c3)C(=O)[C@]12C	-5	·	·	0	+
CC(C)n1c(O)c(C2c3cc(Cl)ccc3Oc3[nH]c(=O)n(C(C)C)c(=O)c32)c(=O)[nH]c1=O (stereo not given)	-1	60*	75*	22*	i	RUNX1 CBFb TR=32;YIC FRET counter=>50
CCC(=NCCCN1CCOCC1)c1c(O)n(-c2ccccc2C)c(=O)[nH]c1=O	-12	-2	1	5	i
O=C1NC(=S)NC(=O)C1=Cc1cccn1-c1ccc(O)cc1	-10	57*	42	4	i	RUNX1 CBFb TR=90*
CCNc1nc(Cl)nc(NC(C)C)n1	56*	2	-3	-1	i
CCC[N+]12CCC(CC1)C(=C(c1ccccc1)c1ccccc1)C2	23	52*	-1	-1	i	RUNX1 CBFb TR=-283
O=C(NCCN1CCOCC1)c1ccc(Cl)nc1	3	0	2	-1	i
O=C(Nc1cccc(OC(=O)N2CCOCC2)c1)N1CCOCC1	6	1	0	-2	·

High-throughput results deposited in PubChem by several laboratories.
